A short description of experiment [1]: Cytoprotective activity against glucotoxicity in Sprague-Dawley rat DRG neurons assessed as cell viability at 1 uM by calcein-AM assay. The conditions noted are these: DRG neuron, read-out: Activity. The class given is functional. The gist of the method: (§1)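 Dorsal root ganglion neurons came from embryonic day 15–18 Sprague Dawley rats. They were trypsin-dissociated and grown on collagen in Neurobasal medium with 25 mM glucose, B-27 and 50 ng/ml NGF. Fluorodeoxyuridine and cytosine arabinoside were given for 2 days. On day 3, neurons received compound plus 20 mM excess glucose (45 mM total) for 4 h. Viability was read with 2 μM calcein AM, 30 min at 37°C, ex 485/em 520 nm, normalized to well protein.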

Experiment [2] in a line: Cytoprotective activity against glucotoxicity in Sprague-Dawley rat DRG neurons assessed as cell viability by calcein-AM assay. The class given is functional. As to conditions: DRG neuron. The gist of the method: as §1
The subject of experiment [3] is Nucleic Acid. Description: Activation of human HSP70 promoter transfected in rat 50B11 cells at 10 to 1000 nM after 16 hrs by luciferase reporter gene assay. The class given is cell-based. The method, boiled down: (§2)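 50B11 immortalized sensory neurons were grown in DMEM with 25 mM glucose, 10% FCS and 5 μg/ml blasticidin. They were lipofected with a luciferase reporter driven by the human Hsp70 promoter, which carries two heat shock elements. Cells were re-seeded after 24 h and exposed to compound for 16 h. Luciferase in lysates was normalized to total protein per well, with triplicate wells in at least three experiments.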
In general terms: A reporter such as luciferase makes a cellular process visible.

For the next experiment, the system named is DRG neuron. Description: Induction of HSP70 protein expression in Sprague-Dawley rat DRG neurons at 10 to 1000 nM. The class given is functional. The method, boiled down:
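Rat embryonic DRG neurons were preincubated overnight with 10–1000 nM compound or DMSO, then exposed to 4 h hyperglycemia. Hsp70 and β-actin were measured by immunoblot. Band intensity of Hsp70 was normalized to β-actin and expressed as fold of control.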

Experiment [4] relates to Nucleic Acid. Nature of the experiment: Activation of human HSP70 promoter transfected in rat 50B11 cells at 1 uM after 16 hrs by luciferase reporter gene assay. The class given is cell-based. The gist of the method:
as §2

In experiment [5] the target is T1, Heat shock protein HSP90 (Homo sapiens) (UniProt P07900+P08238). Nature of the experiment: Inhibition of HSP90 in human MCF7 cells assessed as degradation of Her2 up to 5 uM after 24 hrs by immunoblot analysis. The class given is cell-based. The gist of the method: (§3)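 MCF7 cells were exposed to compound for 24 h. Lysates were immunoblotted for the Hsp90 clients Her2, Raf and Akt, with β-actin as loading control. Geldanamycin at 500 nM served as the positive control for client degradation.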
A general note: A western blot detects proteins with antibodies after separation by electrophoresis.

Experiment [6] addresses T1, Heat shock protein HSP90 (Homo sapiens). Description: Inhibition of HSP90 in human MCF7 cells assessed as degradation of Raf up to 5 uM after 24 hrs by immunoblot analysis. The class given is cell-based. The method, boiled down:
as §3

The target is the same in experiment [7]. Nature of the experiment: Inhibition of HSP90 in human MCF7 cells assessed as degradation of Akt up to 5 uM after 24 hrs by immunoblot analysis. The class given is cell-based. The method, boiled down:
as §3

Experiment [8] can be described thus: Ratio of KU-32 ED50 to compound ED50 for cytoprotective activity against glucotoxicity in Sprague-Dawley rat DRG neurons. The class given is functional, DRG neuron.

Molecules are shown by their SMILES. Active and inactive are the calls of the source. The calls are words filed in the database; no cut-off is given here.

For `CO[C@@H]1[C@@H](O)[C@@H](O)[C@H](Oc2ccc(C3CC=CCC3NC(C)=O)c(-c3cccc(C(F)(F)F)c3)c2)OC1(C)C` (mixture of isomers), in experiment [1], the viability at 1 µM is 69%.

Consider `CO[C@@H]1[C@@H](O)[C@@H](O)[C@H](Oc2ccc(CCNC(C)=O)c(-c3ccc4c(c3)OCO4)c2)OC1(C)C`, for which the EC50 (as a rule, the concentration that produces a half-maximal response) in [2] is 0.0184 µM. The result in the experiment on Nucleic Acid [3] and in the experiment on DRG neuron was inactive. Further, in experiment [1], the viability at 1 µM was 83%.

In the case of `CO[C@@H]1[C@@H](O)[C@@H](O)[C@H](Oc2ccc(CCNC(C)=O)c(-c3cccc(CN4CCOCC4)c3)c2)OC1(C)C`, in experiment [1], the viability at 1 µM is 83%.

Take `CO[C@@H]1[C@@H](O)[C@@H](O)[C@H](Oc2ccc(CCNC(C)=O)c(-c3ccc(C(F)(F)F)cc3)c2)OC1(C)C`: the viability at 1 µM in [1] is 74%.

Regarding `CO[C@@H]1[C@@H](O)[C@@H](O)[C@H](Oc2ccc(CCNC(C)=O)c(-c3ccccc3SC)c2)OC1(C)C`, the EC50 in [2] was 0.384 µM. The viability at 1 µM in experiment [1] was 83%.

In the case of `CO[C@@H]1[C@@H](O)[C@@H](O)[C@H](Oc2ccc3cc(NC(C)=O)c(=O)oc3c2C)OC1(C)C`, in [2], the EC50 is 0.24 µM. The outcome in the experiment with Nucleic Acid [3] and with DRG neuron was Active. For the same molecule, the viability at 1 µM in experiment [1] is 86%.

For `CO[C@@H]1[C@@H](O)[C@@H](O)[C@H](Oc2ccc(CCNC(C)=O)c(-c3cccc(Cl)c3)c2)OC1(C)C`, in experiment [1], the viability at 1 µM was 90%.

As for `COc1ccccc1-c1cc(O[C@@H]2OC(C)(C)[C@H](OC)[C@@H](O)[C@H]2O)ccc1CCNC(C)=O`, the result with Nucleic Acid [4] was Active. The viability at 1 µM in [1] is 92%.

Regarding `COc1cccc(-c2cc(O[C@@H]3OC(C)(C)[C@H](OC)[C@@H](O)[C@H]3O)ccc2CCNC(C)=O)c1`, the viability at 1 µM in experiment [1] is 78%.

For `CO[C@@H]1[C@@H](O)[C@@H](O)[C@H](Oc2ccc(CCNC(C)=O)c(-c3ccccc3Cl)c2)OC1(C)C`, the viability at 1 µM in [1] was 71%.

For the molecule `CO[C@@H]1[C@@H](O)[C@@H](O)[C@H](Oc2ccc(CCNC(C)=O)c(-c3cccc(C)c3)c2)OC1(C)C`, the viability at 1 µM in experiment [1] was 82%.

For the molecule `CO[C@@H]1[C@@H](O)[C@@H](O)[C@H](Oc2ccc(CCNC(C)=O)c(-c3cccc(C(F)(F)F)c3)c2)OC1(C)C`, the EC50 in experiment [2] was 0.188 µM. In addition, the viability at 1 µM in [1] is 83%.

For `CO[C@@H]1[C@@H](O)[C@@H](O)[C@H](Oc2ccc(CCNC(C)=O)c(-c3ccc(O)cc3)c2)OC1(C)C`, the viability at 1 µM in experiment [1] was 67%.

Consider `CO[C@@H]1[C@@H](O)[C@@H](O)[C@H](Oc2ccc(CCNC(C)=O)c(-c3ccc(F)cc3)c2)OC1(C)C`, for which the viability at 1 µM in [1] is 75%.

For `CO[C@@H]1[C@@H](O)[C@@H](O)[C@H](Oc2ccc(CCNC(C)=O)c(-c3cccc(F)c3)c2)OC1(C)C` [CEMDOMESPIB], in [2], the EC50 is 0.013 µM. For the same molecule, the result in the experiment with Nucleic Acid [3] and in the experiment on DRG neuron was Active. Further, the inhibition result in experiment [5], in experiment [6] and in [7] was “inactive” throughout. Moreover, the “Ratio ED50” value in experiment [8] was determined as 14. In [1], the viability at 1 µM is 95%.

As to `CO[C@@H]1[C@@H](O)[C@@H](O)[C@H](Oc2ccc(CCNC(C)=O)c(-c3ccccc3)c2)OC1(C)C`, in experiment [1], the viability at 1 µM is 76%.

Turning to `CO[C@@H]1[C@@H](O)[C@@H](O)[C@H](Oc2ccc(C3CC=CCC3NC(C)=O)c(-c3cccc(F)c3)c2)OC1(C)C` (mixture of isomers), the viability at 1 µM in [1] is 78%.

With `CO[C@@H]1[C@@H](O)[C@@H](O)[C@H](Oc2ccc(CCNC(C)=O)c(-c3ccncc3)c2)OC1(C)C`, the viability at 1 µM in experiment [1] is 81%.

Turning to `CO[C@@H]1[C@@H](O)[C@@H](O)[C@H](Oc2ccc(CCNC(C)=O)c(-c3cccnc3)c2)OC1(C)C`, in experiment [1], the viability at 1 µM is 61%.

(Values after ChEMBL document CHEMBL2157863, “Synthesis and evaluation of novologues as C-terminal Hsp90 inhibitors with cytoprotective activity against sensory neuron glucotoxicity” (J Med Chem, 2012).)
